Measured values taken from article PMC2211770 (The Journal of Experimental Medicine, 2004).
One block for each compound: values may come before it. Residues, ends and D or L forms follow the SMILES beside them. *: point of attachment. Cbz = O=C(OCc1ccccc1)*; CH2F = FC*

How the values were obtained:
[1] = molecular target: T1, Recombinant human caspase-4 (Homo sapiens, UniProt P49662); assay: M867 potency against recombinant human caspase-4; type: biochemical
T1 sequence (P49662 81-270 limits assumed): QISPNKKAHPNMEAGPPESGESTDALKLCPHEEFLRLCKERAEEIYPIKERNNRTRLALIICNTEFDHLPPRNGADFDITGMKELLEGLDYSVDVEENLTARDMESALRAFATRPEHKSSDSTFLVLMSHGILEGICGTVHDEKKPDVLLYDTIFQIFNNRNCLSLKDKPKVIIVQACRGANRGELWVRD
T1 sequence (P49662 290-377 limits assumed): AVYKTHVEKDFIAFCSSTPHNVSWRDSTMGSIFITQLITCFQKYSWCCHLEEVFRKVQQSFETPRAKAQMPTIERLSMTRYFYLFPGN

[2] = molecular target: T2, Recombinant human caspase-2 (Homo sapiens, UniProt P42575); assay: M867 potency against recombinant human caspase-2; type: biochemical
T2 sequence (P42575 170-325 limits assumed): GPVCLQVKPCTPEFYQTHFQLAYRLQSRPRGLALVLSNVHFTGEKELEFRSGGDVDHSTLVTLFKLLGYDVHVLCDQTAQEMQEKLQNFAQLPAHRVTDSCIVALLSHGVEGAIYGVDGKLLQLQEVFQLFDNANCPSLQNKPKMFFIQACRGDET
T2 sequence (P42575 348-452 limits assumed): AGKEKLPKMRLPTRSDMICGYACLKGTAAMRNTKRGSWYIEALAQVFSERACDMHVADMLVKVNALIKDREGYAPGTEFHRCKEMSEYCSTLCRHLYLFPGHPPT

[3] = tested on: DNA fragmentation in cultured primary rat thymocytes; assay: DNA fragmentation; type: cell-based
In short: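 Thymocytes were cultured for 24 h at 10 × 10^6 cells/ml in CytoSF4 plus l-glutamine and antibiotics, with test compound at a range of concentrations. Cells fixed 30 min on ice in 70% EtOH and stained in PBS/0.1% Triton X-100/RNase A/25 μg/ml PI. Subdiploid DNA by flow cytometry, 20,000 events, duplicate samples, debris gated out on forward scatter. IC50 by 4-parameter fit.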

[4] = tested on: DNA fragmentation in thymocytes; assay: DNA fragmentation; type: in vivo, rat; settings: for Percentage of subdiploid cells (±SE): thymus 24 h
In short: (§1)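 CLP then followed: the ligated cecum was pierced through and through with a 20-gauge cannula and a silk thread was left in place for leakage. Shams had the cecum exteriorized only. Rats got 1 c.c. saline s.c., then a 2 ml/kg i.v. bolus of vehicle or test compound and 2 ml/h/kg infusion for 24 h. In the titration, doses were 0–10 mg/kg/h with one rat per dose. Thymus taken 24 h post-surgery.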

[5] = Drug levels in plasma, blood and spleen of rats under continuous i.v. infusion; type: in vivo; settings: rat, intravenous, 2 mg/kg/h
In short: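 Test compound was given to rats by continuous i.v. infusion after a 2 ml/kg bolus, delivered at 2 ml/h/kg for 24 h. Dose rates were 2 mg/kg/h for plasma and spleen levels, and 0.5 or 1.5 mg/kg/h for blood levels.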

[6] = molecular target: T3, Recombinant human caspase-6 (Homo sapiens, UniProt P55212); assay: M867 potency against recombinant human caspase-6; type: biochemical
T3 sequence (P55212 24-179 limits assumed): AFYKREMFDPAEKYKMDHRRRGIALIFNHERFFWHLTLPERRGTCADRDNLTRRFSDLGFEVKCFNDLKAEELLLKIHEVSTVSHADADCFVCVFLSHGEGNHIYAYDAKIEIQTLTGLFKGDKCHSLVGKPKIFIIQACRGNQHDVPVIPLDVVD
T3 sequence (P55212 194-293 limits assumed): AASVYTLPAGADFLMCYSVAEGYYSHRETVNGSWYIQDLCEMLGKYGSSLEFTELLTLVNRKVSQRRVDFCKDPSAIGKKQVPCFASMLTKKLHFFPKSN

[7] = molecular target: T4, Recombinant human caspase-7 (Homo sapiens, UniProt P55210); assay: M867 potency against recombinant human caspase-7; type: biochemical
T4 sequence (P55210 24-198 limits assumed): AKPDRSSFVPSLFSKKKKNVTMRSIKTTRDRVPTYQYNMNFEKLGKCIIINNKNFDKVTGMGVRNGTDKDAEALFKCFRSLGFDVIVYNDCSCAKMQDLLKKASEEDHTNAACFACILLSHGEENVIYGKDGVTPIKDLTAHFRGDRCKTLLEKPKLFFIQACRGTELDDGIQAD
T4 sequence (P55210 207-303 limits assumed): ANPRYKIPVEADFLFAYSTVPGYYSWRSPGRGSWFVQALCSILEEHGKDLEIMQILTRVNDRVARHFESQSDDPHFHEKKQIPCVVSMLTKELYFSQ

[8] = molecular target: T5, Recombinant human caspase-5 (Homo sapiens, UniProt P51878); assay: M867 potency against recombinant human caspase-5; type: biochemical
T5 sequence (P51878 137-327 limits assumed): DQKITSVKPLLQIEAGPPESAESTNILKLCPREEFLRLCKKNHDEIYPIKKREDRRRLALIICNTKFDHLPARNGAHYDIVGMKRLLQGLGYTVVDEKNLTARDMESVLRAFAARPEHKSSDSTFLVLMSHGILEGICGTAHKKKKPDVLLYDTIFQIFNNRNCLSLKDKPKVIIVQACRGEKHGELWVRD
T5 sequence (P51878 347-434 limits assumed): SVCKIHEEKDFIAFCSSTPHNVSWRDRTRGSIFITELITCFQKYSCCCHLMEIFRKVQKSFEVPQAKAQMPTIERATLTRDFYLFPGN

[9] = tested on: αII-spectrin cleavage in thymocytes; assay: αII-spectrin cleavage in the thymus of CLP-induced septic rats; type: in vivo, rat; settings: for Spectrin cleavage OD (±SE): thymus 24 h
In short: as §1

[10] = molecular target: Recombinant human caspase-8 (Homo sapiens, UniProt Q14790); assay: M867 potency against recombinant human caspase-8; type: biochemical
Recombinant human caspase-8, sequence (Q14790 217-374 limits assumed): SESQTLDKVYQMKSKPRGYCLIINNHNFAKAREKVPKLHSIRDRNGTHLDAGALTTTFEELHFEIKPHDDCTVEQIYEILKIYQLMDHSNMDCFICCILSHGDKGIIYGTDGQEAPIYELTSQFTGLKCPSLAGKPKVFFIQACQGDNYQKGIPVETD
Recombinant human caspase-8, sequence (Q14790 385-479 limits assumed): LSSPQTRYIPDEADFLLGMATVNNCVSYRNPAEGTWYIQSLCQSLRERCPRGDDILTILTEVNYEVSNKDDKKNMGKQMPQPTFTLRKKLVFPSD

[11] = molecular target: T6, Recombinant human caspase-3 (Homo sapiens, UniProt P42574); assay: M867 potency against recombinant human caspase-3; type: biochemical
T6 sequence (P42574 29-175 limits assumed): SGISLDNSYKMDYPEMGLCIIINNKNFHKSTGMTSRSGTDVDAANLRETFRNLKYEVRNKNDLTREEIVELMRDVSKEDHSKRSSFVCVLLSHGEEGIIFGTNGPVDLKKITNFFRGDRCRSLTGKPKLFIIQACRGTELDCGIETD
T6 sequence (P42574 176-277 limits assumed): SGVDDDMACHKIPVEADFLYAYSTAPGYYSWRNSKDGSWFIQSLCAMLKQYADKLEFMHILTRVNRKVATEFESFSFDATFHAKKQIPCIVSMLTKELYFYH

[12] = tested on: basal apoptotic parameters; assay: Basal apoptotic parameters in sham-operated animals; type: in vivo, rat; settings: sham-operated animals (unpublished data)
[13] = molecular target: T7, Recombinant human caspase-10 (Homo sapiens, UniProt Q92851); assay: M867 potency against recombinant human caspase-10; type: biochemical
T7 sequence (Q92851 220-415 limits assumed): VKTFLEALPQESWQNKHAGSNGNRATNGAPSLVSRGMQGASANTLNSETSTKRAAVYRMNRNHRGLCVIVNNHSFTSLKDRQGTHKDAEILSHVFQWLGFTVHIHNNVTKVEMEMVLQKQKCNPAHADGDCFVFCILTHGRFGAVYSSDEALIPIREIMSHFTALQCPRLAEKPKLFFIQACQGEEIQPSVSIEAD
T7 sequence (Q92851 416-521 limits assumed): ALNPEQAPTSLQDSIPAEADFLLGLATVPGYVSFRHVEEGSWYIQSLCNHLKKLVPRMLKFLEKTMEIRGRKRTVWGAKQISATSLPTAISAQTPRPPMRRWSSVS

[14] = molecular target: T8, Recombinant human caspase-1 (Homo sapiens, UniProt P29466); assay: M867 potency against recombinant human caspase-1; type: biochemical
T8 sequence (P29466 120-297 limits assumed): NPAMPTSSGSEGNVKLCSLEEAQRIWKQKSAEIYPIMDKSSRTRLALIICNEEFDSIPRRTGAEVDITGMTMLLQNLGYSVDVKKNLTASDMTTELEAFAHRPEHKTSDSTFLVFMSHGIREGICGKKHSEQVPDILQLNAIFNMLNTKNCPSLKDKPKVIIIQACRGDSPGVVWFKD
T8 sequence (P29466 317-404 limits assumed): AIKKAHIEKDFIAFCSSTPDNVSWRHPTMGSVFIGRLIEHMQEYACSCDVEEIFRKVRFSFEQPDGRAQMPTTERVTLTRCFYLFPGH

caspase-3 processing = assay: Caspase-3 Western blotting on thymus extracts of CLP rats dosed with M867; type: in vivo, rat; settings: all M867 doses
In short: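 Female Sprague-Dawley rats (250–300 g) had CLP via a 20-gauge through-and-through cecal puncture with a silk wick. Test compound was given as an i.v. femoral catheter bolus (2 ml/kg) then infused at 0–10 mg/kg/h for 24 h (vehicle n = 6; n = 1 per dose). Thymus lysates (40 μg, heat-denatured) were run on 10–20% SDS-PAGE and probed with rabbit anti-caspase-3 (1:2,000) and HRP anti-rabbit, with chemiluminescent detection.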

[15] = tested on: αII-spectrin cleavage in cultured primary rat thymocytes; assay: αII-spectrin cleavage in cultured primary rat thymocytes; type: cell-based; settings: read-out: IC50 spectrin, average of two to four experiments (single for zVAD-fmk and M808)
In short: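 Rat thymocytes, isolated by tissue grinding in cold PBS/glucose/glutamine/1% FBS and filtered, were kept 24 h at 10 × 10^6 cells/ml in CytoSF4 with l-glutamine and antibiotics over a test compound concentration series. The read-out is the caspase-3-generated p120 αII-spectrin neoepitope. IC50 from a 4-parameter curve fit.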

[16] = crude extrapolation, septic rats (Fig. 4)
[17] = septic rats, continuous i.v. infusion

- Ki [1]: 495 nM
- Ki [2]: > 100000 nM
- in vivo IC50 DNA fragmentation [4, 16]: 2 mg/kg/h
- concentration at 24 h ([5]; plasma): 650 ± 180 nM
- concentration at 24 h ([5]; spleen): 370 ± 100 nM
- Ki [6]: 3440 nM
- Ki [7]: 8.9 nM
- Ki [8]: 805 nM
- in vivo IC50 αII-spectrin cleavage [9, 16]: 0.5 mg/kg/h
- Ki [10]: 4030 nM
- Ki [11]: 1.4 nM
- Ki [13]: 29500 nM
- Ki [14]: 107 nM
SMILES: CCCCCN(C)CC(=O)[C@H](CC(=O)O)NC(=O)[C@H](CC)n1cc(C(C)(C)C)nc(NCc2nonc2C)c1=O [M867, (3S)-3-({(2S)-2-[5-tert-butyl-3-{[(4-methyl-1,2,5-oxadiazol-3-yl)methyl]amino}-2-oxopyrazin-1(2H)-yl]butanoyl}amino)-5-[methyl(pentyl)amino]-4-oxopentanoic acid]
- effect on DNA fragmentation ([3]; 0.1 μM, cultured thymocytes): without affecting
- reduction of DNA fragmentation in thymocytes ([4]; CLP rats, i.v. infusion over 24 h after CLP, first experiment (Fig. 2 D, n = 10)): 57%
- Percentage of subdiploid cells (±SE) ([4]; CLP rats, first experiment (n = 10; vehicle 25.12, sham 1.23)): 11.61 ± 2.95%
- Percentage of subdiploid cells (±SE) ([4]; CLP rats, second experiment (n = 4-5; vehicle 33.49, sham 0.37)): 13.25 ± 4.70%
- drug levels needed to inhibit DNA cleavage compared with αII-spectrin cleavage ([4]; experimental peritonitis, rats): fourfold
- doses fully inhibiting DNA fragmentation [4, 17]: above 5 mg/kg/h
- effect on DNA fragmentation in dose titration ([4]; septic rats, doses up to 10 mg/kg/h): almost abrogated
- reduction of αII-spectrin cleavage in thymocytes ([9]; CLP rats, i.v. infusion over 24 h after CLP, first experiment (Fig. 2 C, n = 10)): 88%
- Spectrin cleavage OD (±SE) ([9]; CLP rats, first experiment (n = 10; vehicle 0.97, sham 0.21)): 0.30 ± 0.01 OD
- Spectrin cleavage OD (±SE) ([9]; CLP rats, second experiment (n = 4-5; vehicle 0.58, sham 0.12)): 0.18 ± 0.01 OD
- inhibition of αII-spectrin cleavage ([9]; septic rats, 2 mg/kg/h): almost complete inhibition
- doses achieving abolition of αII-spectrin cleavage [9, 17]: below 2 mg/kg/h
- effect on basal apoptotic parameters [12]: no effect
- caspase-3 processing (caspase-3 processing): processed equally well

- IC50 ([3]; read-out: IC50 subdiploid, cultured rat thymocytes, average of two to four experiments (single for zVAD-fmk and M808)): 25000 nM
- IC50 [15]: 600 nM
SMILES: COC(=O)C[C@H](NC(=O)[C@H](C)NC(=O)[C@@H](NC(=O)OCc1ccccc1)C(C)C)C(=O)CF [zVAD-fmk, zVAD-fluoromethyl ketone, reference compound] (Cbz-Val-Ala-Asp(OMe)-CH2F)
